# From PubChem BioAssay
# rCAG binder = binds r(CAG) RNA repeats | r(CAG) RNA repeat, TO-PRO-1 dye displacement fluorescence | inhibition, % at 3 µM | 370,000 compounds, 1.3% hits;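 active = inhibition above the plate cutoff, the mean of all test compounds on that plate plus 3 SD, cut at about 35% in these data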;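 note: higher means more dye released from RNA so lower well fluorescence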
# core dimer inh = blocks dimerization of HCV core protein; TR-FRET GST/Flag-core106 dimerization, 1536-well; inhibition, % at 5 µM; 300,000 compounds, 0.33% hits;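 active = inhibition above the mean of all tested compounds plus 3 SD, set per screening campaign, cut at about 45% in these data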
#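 System: GST-tagged and Flag-tagged HCV core protein residues 1-106 / Input: core106 proteins, GST 13.5 nM and Flag 17 nM / Buffer or medium: KF-containing HEPES buffer, pH 7.45, DTT, CHAPS, BSA / Probe or stimulus: Eu-anti-GST and XL665-anti-Flag labelled anti-tag antibodies / Schedule: 4 h, 22.5 °C incubation / Technique: TR-FRET 671 and 617 nm emission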
# ABHD5 PLIN5 PPI = ABHD5-PLIN5 protein interaction inhibition. Q00G26+Q8WTS1. Split G. princeps luciferase complementation, luminescence, 4 h. inhibition, % at 4 µM. 360,000 compounds, 0.78% hits. AID 602281;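 active = inhibition above the mean inhibition across every tested compound plus 3 SD, cut at about 22% in these data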
# Target sequence (Q00G26 whole entry, looked up): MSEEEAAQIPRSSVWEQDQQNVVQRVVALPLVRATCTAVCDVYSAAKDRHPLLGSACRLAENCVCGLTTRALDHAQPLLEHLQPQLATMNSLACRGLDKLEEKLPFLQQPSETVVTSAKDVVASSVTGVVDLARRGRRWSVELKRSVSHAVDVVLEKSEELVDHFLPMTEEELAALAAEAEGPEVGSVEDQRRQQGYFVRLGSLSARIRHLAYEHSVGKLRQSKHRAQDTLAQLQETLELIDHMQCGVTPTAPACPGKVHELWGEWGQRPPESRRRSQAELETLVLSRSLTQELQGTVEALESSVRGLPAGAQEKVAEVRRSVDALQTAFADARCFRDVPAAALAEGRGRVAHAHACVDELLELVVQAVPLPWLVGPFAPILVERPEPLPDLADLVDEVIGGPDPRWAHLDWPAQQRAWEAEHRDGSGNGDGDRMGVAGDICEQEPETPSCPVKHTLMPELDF
# Target sequence (Q8WTS1 whole entry, looked up): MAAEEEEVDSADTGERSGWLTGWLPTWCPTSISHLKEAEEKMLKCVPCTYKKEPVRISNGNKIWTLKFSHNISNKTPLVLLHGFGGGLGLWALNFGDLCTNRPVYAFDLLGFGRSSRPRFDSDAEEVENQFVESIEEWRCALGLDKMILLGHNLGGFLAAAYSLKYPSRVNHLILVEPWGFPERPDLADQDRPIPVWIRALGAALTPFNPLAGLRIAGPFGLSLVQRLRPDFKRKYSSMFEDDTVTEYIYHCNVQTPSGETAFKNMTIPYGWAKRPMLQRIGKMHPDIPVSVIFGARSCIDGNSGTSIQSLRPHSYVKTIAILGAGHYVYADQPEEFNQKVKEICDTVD
# NadD inh = inhibitors of Staphylococcus aureus NadD; purified NadD enzyme, colorimetric absorbance read-out; inhibition, % at 20 µM; 360,000 compounds, 0.78% hits; in the data active = inhibition above about 26%
# rCAG bind conf = r(CAG) RNA repeat binding, confirmation; shares compounds with rCAG binder; TO-PRO-1 dye displacement fluorescence; inhibition, % at 3 µM; 4,300 compounds, 70% hits;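 active = inhibition above a per-plate cutoff, the mean inhibition of sample wells plus 3 SD, cut at about 35% in these data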;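 note: loss of TO-PRO-1 fluorescence as compound displaces dye from 1x1 AA loop RNA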
# dCAG dye counter = counter-screen for rCAG RNA binders: DNA CAG dye complex inhibitors; shares compounds with rCAG binder; 4,300 compounds, 94% hits; inhibition, % at 3 µM; d(CAG) DNA oligo TO-PRO-1 dye displacement, fluorescence;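 active = inhibition above its plate's cutoff, the mean test-well inhibition plus 3 SD, cut at about 4.8% in these data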;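 note: hits displace the dye from DNA and so lower well fluorescence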
# DNA CAG DR = DNA CAG dye complex inhibition, dose response counter-screen; AID 686960; shares compounds with rCAG binder; 250 compounds, 20% hits; DNA CAG/GTC duplex TO-PRO-1 dye displacement fluorescence; IC50, µM; in the data active = IC50 below about 10 µM
# A number is an active result; - = inactive; . = no result given; ! = not active in a repeat. Hits are enriched below; roughly 2.6% of the tested compounds scored in any of these assays.
SMILES,rCAG binder,core dimer inh,ABHD5 PLIN5 PPI,NadD inh,rCAG bind conf,dCAG dye counter,others
Cc1ccc(OCC(=O)N/N=C\c2ccc(-c3cccc(C(=O)O)c3)o2)c(C)c1,46,-,-,-,42,11,
CCCn1c(N)c(N2CCCCC2)c(=O)n(CC(=O)Nc2ccc(OC(F)(F)F)cc2)c1=O,37,-,-,-,-,-,
Cc1cc(N2CCN(C)CC2)nc2ccc(NC(=S)N3CCN(c4cccc(Cl)c4)CC3)cc12,-,-,-,-,.,.,
CCCc1nn2c(N)c(/C=C3\C=Nc4ccccc43)c(=O)nc2s1,51!,-,-,-,49,14,
CN(C)C(=O)c1cccc(-c2cnc3c(NC=O)cc(-c4ccc(N(C)C)cc4)cn23)c1,-,.,-,-,.,.,
CCOC(=O)C1=CCN(S(=O)(=O)c2cccc(Cl)c2)C1c1ccc(Br)cc1 (configuration not stated),-,.,-,-,.,.,
Nc1nc2c(c(=O)[nH]1)C(c1ccccc1)C1=C(N2)c2ccccc2C1=O (configuration not stated),62,-,-,-,-,27,
CCCC1CCC2(CCC(=O)N2CCOC)CC1 (configuration not stated),-,.,.,.,.,.,
C[N+](C)(C)c1ccc(/C=N/Nc2nc(Cl)c(C#N)c(Cl)c2Cl)cc1,-,-,-,-,.,.,
O=C(Nn1c(O)c(C=C2N=c3ccccc3=N2)sc1=S)c1ccc(Cl)cc1,-,-,-,-,.,.,
Cc1ccc2[nH]c3c(c2c1)CCC3=O,-,-,-,-,.,.,
Cc1cc2c(cc1C)-c1c(ssc1=Nc1ccc(S(N)(=O)=O)cc1)C(C)(C)N2,-,-,-,-,.,.,
C[C@H]1CN([C@@H](C)CO)C(=O)c2c(c3ccccc3n2C)-c2ccccc2CO[C@H]1CN(C)C(=O)Nc1cccc(F)c1,-,.,.,.,.,.,
Cc1ccc2nc(Cl)c(/C=N/Nc3ccc(C(=O)O)cc3)cc2c1,41,-,-,-,-,5.3,
O=S(=O)(N/N=C/c1ccc(Cl)cc1)c1ccc(Cc2ncc(C(F)(F)F)cc2Cl)s1,45,-,-,-,65,26,
O=C1NC[C@H](CCCCN2CCN(CC3CCCCC3)C(=O)C2=O)N(Cc2ccccc2)C1=O,-,.,-,-,.,.,
Cc1nc2nc(C)c(NS(=O)(=O)c3ccc(C4CCCCC4)cc3)c(=O)n2[nH]1,38,-,-,-,40,9.5,
CCc1nc2nc(C)c(NS(=O)(=O)c3ccc(C4CCCCC4)cc3)c(=O)n2[nH]1,49,-,-,-,44,14,
O=C(CSc1nc(O)cc(=O)[nH]1)Nc1ccc2c(c1)CCC2,49,-,-,-,-,6.0,
O=C(COc1ccccc1Cl)Nc1ccccc1C(=O)Nc1cccc(C(=O)O)c1,40,-,-,-,-,-,
Cc1ccc(C2C(C(=O)c3ccco3)=C(O)C(=O)N2c2nnc(C)s2)cc1 (configuration not stated),-,-,-,-,.,.,
Cc1ccc2nc(-c3ccc(NC(=O)CSc4nccc(=O)[nH]4)cc3)sc2c1,40,-,-,-,71,33,DNA CAG DR=-
CCOC(=O)C1=C[C@@H](C2CCCC2)N(S(=O)(=O)c2ccc([N+](=O)[O-])cc2)[C@H]1c1ccccc1,-,.,-,-,.,.,
Cc1cc(C)cc(Nc2nc3ccccc3c(=O)[nH]2)c1,41,-,-,-,-,16,
CN(CCO)C1CN(Cc2cn(Cc3ccccc3C(F)(F)F)nn2)S(=O)(=O)C1 (configuration not stated),-,.,.,.,.,.,
SMILES,rCAG binder,core dimer inh,ABHD5 PLIN5 PPI,NadD inh,rCAG bind conf,dCAG dye counter,others
COc1cc(/C=C2\SC(=Nc3ccc(F)cc3)N(c3ccc(F)cc3)C2=O)ccc1OCC(=O)O,.,-,.,.,.,.,
Cc1cccc(OCC(=O)N/N=C/c2sc(=O)n(Cc3cccc(C(=O)O)c3)c2Cl)c1,35,-,-,-,37,10,
CC(=O)NS(=O)(=O)c1ccc(N=c2ssc3c2-c2cc(C)c(C)cc2NC3(C)C)cc1,75,-,-,-,59,25,
Cc1[nH]c2ccccc2c1/C=N/NC(=O)c1cccc([N+](=O)[O-])c1,-,-,-,-,.,.,
O=c1cc(C(F)(F)F)nc(SCc2cccc3ccccc23)[nH]1,69,-,-,-,40,10,
O=C(C=CC=Cc1ccccc1)c1ccc([N+](=O)[O-])cc1,-,.,-,-,.,.,
O=C1N=c2ccccc2=C1c1sc(=S)n(NC(=O)c2cccc(O)c2)c1O,-,.,-,-,.,.,
O=C(O)[C@H](Cc1ccccc1)NC(=O)C(c1ccccc1)(c1ccccc1)c1ccccc1,38,-,-,-,53,13,
O=C(O)CN1C(=O)/C(=C\c2cc(Br)ccc2OCc2ccccc2F)SC1=S,65,-,-,-,87,61,
CC1(C)CC(=O)C=C(c2ccccc2-c2cccc(C(N)=O)c2)C1=O,-,.,.,.,.,.,
COc1ccc(C(=NNc2ccccc2C(=O)O)c2ccc(OC)cc2)cc1,83,-,-,-,66,26,
CC(=O)Nc1ccc(C(=O)N2CCCC(c3cc(C(=O)Nc4ccccc4Cl)no3)C2)cc1 (configuration not stated),-,.,-,-,.,.,
Cc1ccc(C)c(OC(C)C(=O)Nc2ccc(S(=O)(=O)Nc3nccs3)cc2)c1 (configuration not stated),55,-,-,-,48,18,
CCOc1ccc(NC(=O)CSc2nc3ccsc3c(=O)n2CCC(=O)O)cc1,-,-,-,-,.,.,
Clc1ccc(CN2CCN(N=Cc3c4ccccc4cc4ccccc34)CC2)cc1,-,.,.,.,.,.,
CC1(C(=O)NS(=O)(=O)c2cccc(OC(F)F)c2)CCN1C(=O)CC1CCCC1 (configuration not stated),-,.,-,-,.,.,
CC1=NN(c2cccc(C(=O)O)c2)C(=O)/C1=C\C=C\c1ccco1,56,-,-,-,64,26,
CN1CCN(c2ccc(Cl)cc2NC(=O)c2cccc(S(=O)(=O)N(C)C)c2)CC1,-,-,-,-,.,.,
CC(=O)N1N=C(c2ccco2)CC1c1cccs1 (configuration not stated),-,-,-,-,.,.,
CCOC(=O)c1ccc(NC(=O)CC2S/C(=N/N=C/c3c[nH]c4ccccc34)NC2=O)cc1 (configuration not stated),78,-,-,-,85,47,
CCCN(CCC)S(=O)(=O)c1ccc(C(=O)NCc2n[nH]c(=S)n2-c2ccc(Cl)c(Cl)c2)cc1,35,-,-,-,-,7.0,
O=C(NN1C(=O)c2cc(Br)ccc2NC1c1cc(Br)cc(Br)c1O)c1ccncc1 (configuration not stated),51,-,-,-,42,14,
